The target in data set [1] is T1, Nucleotide-binding oligomerization domain-containing protein 1 (Homo sapiens) (UniProt Q9Y239).
T1 sequence (whole entry): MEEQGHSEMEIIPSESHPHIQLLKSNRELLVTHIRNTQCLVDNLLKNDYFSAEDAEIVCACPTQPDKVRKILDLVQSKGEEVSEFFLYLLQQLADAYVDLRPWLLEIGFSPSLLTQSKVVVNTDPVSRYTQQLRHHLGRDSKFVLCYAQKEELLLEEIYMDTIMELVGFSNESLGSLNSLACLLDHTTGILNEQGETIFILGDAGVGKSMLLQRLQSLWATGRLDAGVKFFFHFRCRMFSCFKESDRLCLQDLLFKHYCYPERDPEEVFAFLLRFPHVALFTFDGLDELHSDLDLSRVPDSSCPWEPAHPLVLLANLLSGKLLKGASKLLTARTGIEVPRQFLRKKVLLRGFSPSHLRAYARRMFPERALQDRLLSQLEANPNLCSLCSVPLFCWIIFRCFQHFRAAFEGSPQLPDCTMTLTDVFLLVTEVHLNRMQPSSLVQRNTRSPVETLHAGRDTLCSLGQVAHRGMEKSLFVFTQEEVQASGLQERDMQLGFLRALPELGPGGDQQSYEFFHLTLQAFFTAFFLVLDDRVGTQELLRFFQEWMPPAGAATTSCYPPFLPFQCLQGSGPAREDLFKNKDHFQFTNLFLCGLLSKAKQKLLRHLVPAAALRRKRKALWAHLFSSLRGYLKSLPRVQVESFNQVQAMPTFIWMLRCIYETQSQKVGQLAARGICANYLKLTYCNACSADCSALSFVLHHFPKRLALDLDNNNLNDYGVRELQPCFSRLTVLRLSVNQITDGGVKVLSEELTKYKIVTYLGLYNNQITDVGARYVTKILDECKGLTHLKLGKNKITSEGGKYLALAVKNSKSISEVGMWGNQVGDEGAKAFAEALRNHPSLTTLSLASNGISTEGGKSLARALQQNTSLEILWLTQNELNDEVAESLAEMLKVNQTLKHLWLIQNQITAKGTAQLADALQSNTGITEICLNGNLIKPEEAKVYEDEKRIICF
In words: Antagonist activity at NOD1 in HEK-Blue hNOD1 cells assessed as inhibition of C12-iE-DAP-induced NFkappaB activation-mediated SEAP release at 5 uM preincubated for 3 hrs followed by C12-iE-DAP addition and measured after 20 hrs by spectrophotometric method relative to control. The class given is cell-based. The note with it: filed as antagonist, time 23.0 hrs.

The target in data set [2] is T1, Nucleotide-binding oligomerization domain-containing protein 1 (Homo sapiens). In words: (§1) Antagonist activity at NOD1 in HEK-Blue hNOD1 cells assessed as inhibition of C12-iE-DAP-induced NFkappaB activation-mediated SEAP release preincubated for 3 hrs followed by C12-iE-DAP addition and measured after 20 hrs by spectrophotometric method. In kind it is cell-based. The note with it: filed as antagonist, time 23.0 hrs.

In data set [3] the target is T2, Nucleotide-binding oligomerization domain-containing protein 1 (Homo sapiens, UniProt Q9Y239).
T2 sequence (Q9Y239 whole entry): T1 sequence (whole entry)
The data set is described as §1. In kind it is cell-based.

The target in data set [4] is T1, Nucleotide-binding oligomerization domain-containing protein 1 (Homo sapiens). Briefly: Antagonist activity at NOD1 in human THP-1 cells assessed as inhibition of C12-iE-DAP-induced increase in RIP2 phosphorylation at 1 to 10 uM preincubated for 1 hr followed by C12-iE-DAP addition and measured after 30 mins by Western blot analysis. The class given is cell-based. The note with it: filed as antagonist, dose 1-10 µM, time 1.5 hrs. The gist of the method:
(§2)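 Serum-starved THP-1 cells pretreated with compound (1.0 or 10 µM) or without for 1 h. Then C12-iE-DAP 500 ng/mL (NOD1) or MDP (NOD2) for 30 min. Lysed in cold whole-cell buffer. Western blot for IκBα and for total and phospho RIP2, IKKα/β, p65, JNK, p38 and ERK1/2. β-actin as loading control.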

For data set [5] the target is unchanged. Briefly: Antagonist activity at NOD1 in human THP-1 cells assessed as inhibition of C12-iE-DAP-induced increase in IKKalpha/beta phosphorylation at 1 to 10 uM preincubated for 1 hr followed by C12-iE-DAP addition and measured after 30 mins by Western blot analysis. In kind it is cell-based. The note with it: filed as antagonist, dose 1-10 µM, time 1.5 hrs. The essentials:
as §2

For data set [6] the target is unchanged. In words: Antagonist activity at NOD1 in human THP-1 cells assessed as inhibition of C12-iE-DAP-induced increase in p38 phosphorylation at 1 to 10 uM preincubated for 1 hr followed by C12-iE-DAP addition and measured after 30 mins by Western blot analysis. In kind it is cell-based. The note with it: filed as antagonist, dose 1-10 µM, time 1.5 hrs. The gist of the method: as §2

For data set [7] the target is unchanged. In words: Antagonist activity at NOD1 in human THP-1 cells assessed as inhibition of C12-iE-DAP-induced IkappaBalpha degradation at 1 to 10 uM preincubated for 1 hr followed by C12-iE-DAP addition and measured after 30 mins by Western blot analysis. In kind it is cell-based. The note with it: filed as antagonist, dose 1-10 µM, time 1.5 hrs. The essentials: as §2

Data set [8] addresses T3, Nucleotide-binding oligomerization domain-containing protein 2 (Homo sapiens, UniProt Q9HC29). Briefly: Antagonist activity at NOD2 in human THP-1 cells assessed as inhibition of MDP-induced increase in RIP2 phosphorylation preincubated for 1 hr followed by MDP addition and measured after 30 mins by Western blot analysis. In kind it is cell-based. The note with it: filed as antagonist, dose 1-10 µM, time 1.5 hrs. The gist of the method: as §2

The target of data set [9] is T3, Nucleotide-binding oligomerization domain-containing protein 2. In words: Antagonist activity at NOD2 in human THP-1 cells assessed as inhibition of MDP-induced increase in IKKalpha/beta phosphorylation preincubated for 1 hr followed by MDP addition and measured after 30 mins by Western blot analysis. The class given is cell-based. The note with it: filed as antagonist, dose 1-10 µM, time 1.5 hrs. The gist of the method:
as §2

Data set [10] shares this target. In words: Antagonist activity at NOD2 in human THP-1 cells assessed as inhibition of MDP-induced increase in p38 phosphorylation preincubated for 1 hr followed by MDP addition and measured after 30 mins by Western blot analysis. The class given is cell-based. The note with it: filed as antagonist, dose 1-10 µM, time 1.5 hrs. The essentials:
as §2

Data set [11] has the same target. In words: Antagonist activity at NOD2 in human THP-1 cells assessed as inhibition of MDP-induced increase in JNK phosphorylation preincubated for 1 hr followed by MDP addition and measured after 30 mins by Western blot analysis. The note with it: filed as antagonist, dose 1-10 µM, time 1.5 hrs. In kind it is cell-based. The gist of the method: as §2
Data set [12] deals with T1, Nucleotide-binding oligomerization domain-containing protein 1 (Homo sapiens). Briefly: Antagonist activity at NOD1 in human THP-1 cells assessed as inhibition of C12-iE-DAP-induced TNFalpha mRNA expression preincubated for 1 hr followed by C12-iE-DAP addition and measured after 90 mins by qRT-PCR analysis. The class given is cell-based. The note with it: filed as antagonist, dose 1-10 µM, time 150.0 min. The essentials: (§3)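 THP-1 cells in RPMI-1640 with 10% FBS, treated with compound (1.0 or 10 µM) or vehicle for 1 h. Then stimulated 90 min with C12-iE-DAP 500 ng/mL (NOD1) or MDP (NOD2). IL-6, TNF-α and IL-8 mRNA measured by qRT-PCR. Mean ± SD, n = 6, two-tailed t-test.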

The target is the same in data set [13]. Briefly: Antagonist activity at NOD1 in human THP-1 cells assessed as inhibition of C12-iE-DAP-induced IL8 mRNA expression preincubated for 1 hr followed by C12-iE-DAP addition and measured after 90 mins by qRT-PCR analysis. The class given is cell-based. The note with it: filed as antagonist, dose 1-10 µM, time 150.0 min. The essentials:
as §3

Data set [14] has as its target T3, Nucleotide-binding oligomerization domain-containing protein 2. In words: Antagonist activity at NOD2 in human THP-1 cells assessed as inhibition of MDP-induced IL6 mRNA expression preincubated for 1 hr followed by MDP addition and measured after 90 mins by qRT-PCR analysis. In kind it is cell-based. The note with it: filed as antagonist, dose 1-10 µM, time 150.0 min. The essentials: as §3

For data set [15] the target is unchanged. Briefly: Antagonist activity at NOD2 in human THP-1 cells assessed as inhibition of MDP-induced IL8 mRNA expression preincubated for 1 hr followed by MDP addition and measured after 90 mins by qRT-PCR analysis. In kind it is cell-based. The note with it: filed as antagonist, dose 1-10 µM, time 150.0 min. The gist of the method:
as §3

Data set [16] is described as follows: Toxicity in mouse B16-F10 cells implanted C57BL/6 mouse assessed as change in body weight at 50 mg/kg, iv administered every other day for 15 days. The note with it: in vivo, 360 h, time 15 day. In kind it is organism-based.

Active and inactive are the calls of the source. The calls are words filed in the database; no cut-off is given here.

These results are taken from ChEMBL document CHEMBL4706575, “Nonpeptidic quinazolinone derivatives as dual nucleotide-binding oligomerization domain-like receptor 1/2 antagonists for adjuvant cancer chemotherapy” (Eur J Med Chem, 2020).

T3 sequence (Q9HC29 whole entry, the tested form may be a part): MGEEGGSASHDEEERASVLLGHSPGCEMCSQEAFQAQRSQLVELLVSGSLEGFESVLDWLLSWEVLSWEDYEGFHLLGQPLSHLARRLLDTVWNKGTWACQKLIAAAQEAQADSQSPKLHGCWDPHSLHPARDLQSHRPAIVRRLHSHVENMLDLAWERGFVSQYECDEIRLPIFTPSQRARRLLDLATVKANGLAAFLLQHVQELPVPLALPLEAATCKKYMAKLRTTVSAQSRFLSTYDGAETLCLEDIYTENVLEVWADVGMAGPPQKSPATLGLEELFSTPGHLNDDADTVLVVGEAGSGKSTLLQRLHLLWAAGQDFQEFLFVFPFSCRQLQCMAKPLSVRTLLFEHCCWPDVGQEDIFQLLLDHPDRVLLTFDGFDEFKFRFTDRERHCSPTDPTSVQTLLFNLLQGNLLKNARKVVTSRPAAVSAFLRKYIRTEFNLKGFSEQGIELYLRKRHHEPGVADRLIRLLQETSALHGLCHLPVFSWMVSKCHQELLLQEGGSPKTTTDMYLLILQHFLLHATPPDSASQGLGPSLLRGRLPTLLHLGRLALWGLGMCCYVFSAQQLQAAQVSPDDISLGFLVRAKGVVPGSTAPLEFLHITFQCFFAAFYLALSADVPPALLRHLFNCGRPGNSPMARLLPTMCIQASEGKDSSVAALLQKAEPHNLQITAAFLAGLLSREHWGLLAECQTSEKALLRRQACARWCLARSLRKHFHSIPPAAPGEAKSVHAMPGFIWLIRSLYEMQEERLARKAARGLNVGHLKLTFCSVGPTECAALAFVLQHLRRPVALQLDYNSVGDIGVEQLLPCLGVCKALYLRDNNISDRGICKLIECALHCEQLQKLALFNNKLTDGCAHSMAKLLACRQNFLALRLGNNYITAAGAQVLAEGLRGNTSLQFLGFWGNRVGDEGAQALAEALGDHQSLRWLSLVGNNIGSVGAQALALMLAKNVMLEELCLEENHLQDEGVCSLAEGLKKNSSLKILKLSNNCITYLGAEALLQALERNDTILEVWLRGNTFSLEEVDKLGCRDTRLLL

For `O=C(NCCCOc1ccc(C(F)(F)F)cc1)c1cc2ncn(CC(=O)N3CCCC(F)(F)C3)c(=O)c2cc1-c1cccc(Cl)c1`, the inhibition is 91.4% in [1]; “Dose-dependent effect” in [2]; “Dose-dependent effect” in data set [8]; “Dose-dependent effect” in data set [9]; “Dose-dependent effect” in data set [10]; “Dose-dependent effect” in [11]. Further, the inhibition entry in data set [12], in [13], in data set [14] and in data set [15] was “Dose-dependent effect” each time. The half-maximal inhibitory concentration (IC50) in data set [3] was 1130 nM. Moreover, the inhibition result in data set [4], in data set [5], in [6] and in [7] was “Active” in each case. In [16], the Activity result is listed as “Non-Toxic”.
